Scp-1 inhibitor: blocks human Scp-1 phosphatase activity. Q9GZU7. inhibition, % at 20 µM. Recombinant Scp1, phosphopeptide, malachite green phosphate absorbance. actives 0.88% (n = 340,000);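 active = inhibition above about 50% at 20 µM, limit read from the data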;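 also: plate controls were DMSO wells with enzyme for no effect and wells lacking enzyme for full effect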
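Assay system: SCP-1 catalytic fragment, aa 76-261 | Buffer or medium: Tris acetate buffer pH 5.5 with MgCl2 and Tween-20 | Compound: One concentration, 20 µM, with 1.0% DMSO | Also added: Phospho 17-mer peptide substrate | Signal: Absorbance at 630 nm | Incubation: 45 min enzyme reaction at room temperature | Measure: % inhibition of SCP-1 phosphate liberation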
LMPTP block: blocks human LMPTP phosphatase; P24666; recombinant LMPTP-A, OMFP fluorogenic substrate, fluorescence intensity; inhibition, % at 20 µM; actives 0.22% (n = 360,000); AID 651560;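 active = compounds that cut the enzyme signal by at least half of the control window in the single-dose screen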;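 also: plate controls were DMSO wells with enzyme plus substrate for no effect and substrate without enzyme for full effect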
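Assay system: LMPTP-A, protein tyrosine phosphatase of low molecular weight / Medium: pH 6.0 Bis-Tris buffer with DTT and Triton X-100 / Schedule: 50 min enzyme reaction at room temperature, protected from light / Measured by: endpoint fluorescence intensity from OMFP dephosphorylation / Read-out basis: % inhibition relative to no-enzyme and uninhibited control wells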
STEP inh: STEP (human) phosphatase inhibition; recombinant STEP, OMFP fluorogenic substrate, fluorescence; inhibition, % at 20 µM; actives 0.25% (n = 360,000); AID 588621;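 active = inhibition at 20 µM, scaled per plate between control wells, above about 37%, limit read from the data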;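 also: 0% = DMSO with enzyme and substrate and 100% = substrate only without enzyme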
Target sequence (P54829 whole entry, looked up): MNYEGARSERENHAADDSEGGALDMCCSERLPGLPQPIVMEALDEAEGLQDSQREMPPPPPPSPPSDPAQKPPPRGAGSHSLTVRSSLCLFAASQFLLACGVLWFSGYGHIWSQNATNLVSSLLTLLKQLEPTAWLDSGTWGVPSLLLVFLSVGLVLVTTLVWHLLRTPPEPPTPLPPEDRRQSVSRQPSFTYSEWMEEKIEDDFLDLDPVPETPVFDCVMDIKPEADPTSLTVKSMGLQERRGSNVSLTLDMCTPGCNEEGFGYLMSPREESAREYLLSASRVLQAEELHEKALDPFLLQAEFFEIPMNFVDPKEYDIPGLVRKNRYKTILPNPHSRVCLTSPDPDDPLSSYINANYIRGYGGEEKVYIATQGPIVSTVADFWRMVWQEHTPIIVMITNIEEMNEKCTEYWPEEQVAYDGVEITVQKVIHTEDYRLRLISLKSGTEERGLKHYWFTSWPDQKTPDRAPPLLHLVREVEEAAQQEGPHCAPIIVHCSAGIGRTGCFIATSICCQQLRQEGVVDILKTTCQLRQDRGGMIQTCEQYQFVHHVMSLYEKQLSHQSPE
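Measure: Control-normalized % inhibition with plate pattern correction | Test system: STEP phosphatase, cell-free reaction | Medium: pH 6.0 Bis-Tris with DTT and Tween 20 | Technique: Fluorescence, 480/540 nm | Times: Reaction 20 min, ambient temperature | Doses: Single compound dose of 20 µM, 1% DMSO final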
NadD block: blocks S. aureus nicotinate mononucleotide adenylyltransferase | inhibition, % at 20 µM | actives 0.78% (n = 360,000) | purified NadD enzyme, colorimetric absorbance read-out | AID 602399; in the data active = inhibition above about 26%
rCAG binder: r(CAG) repeat RNA binding; actives 1.3% (n = 370,000); AID 651821; TO-PRO-1 dye displacement fluorescence; inhibition, % at 3 µM;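 active = inhibition above the plate cutoff, the mean of all test compounds on that plate plus 3 SD, cut at about 35% in these data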;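 also: 0% = DMSO alone and 100% = 100 µM mitoxantrone as full dye displacement; higher means more dye released from RNA so lower well fluorescence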
Active calls of the source: *; ! = not confirmed by another sample. Sampled rows, rich in hits. Any-hit rate of the full collection: about 2.6%.

How did CCCCC(=O)N1CCC(NS(=O)(=O)c2ccc3c(c2)CCN3C(C)=O)CC1 do in these assays?
rCAG binder: 1.6

What do the screens show for `COc1ccc(NC(=O)C(=O)N/N=C\c2ccc(CNC(=O)C(=O)Nc3ccc(C)c(C)c3)o2)c(OC)c1`?
Scp-1 inhibitor: 68.1*

What do the screens show for `c1ccc(-c2cc(NCCN3CCCCC3)c3ccccc3n2)cc1`?
Scp-1 inhibitor: 1.4; LMPTP block: 90.3*; STEP inh: -4.3; NadD block: -26.9; rCAG binder: 9.3

Results for COC(=O)[C@]12C[C@H](CC(=O)NCc3cccs3)C(=O)N(Cc3cccc4ccccc34)C1=C[C@H](COCc1ccccc1)O[C@@H]2C ?
rCAG binder: 13.2

Results for COc1ccc(C(CC(=O)N2CCOCC2)c2c(OC)cc(OC)c3c(-c4ccccc4)cc(=O)oc23)cc1 (stereo not drawn) ?
Scp-1 inhibitor: 35.1; LMPTP block: 5.4; STEP inh: -0.5; NadD block: 4.0; rCAG binder: 3.0

What do the screens show for `Cc1ccc(C(=O)c2oc3ccccc3c2N)cc1`?
Scp-1 inhibitor: -6.2; LMPTP block: -1.3; STEP inh: -4.4; NadD block: -5.4; rCAG binder: 4.5

How did COC(=O)C[C@@H]1CC[C@@H]2[C@@H](COc3ccc(NC(=O)Nc4ccccc4)cc3C(=O)N2C)O1 do in these assays?
rCAG binder: 4.0

Results for C/C=C/C=C/C(=O)N1C[C@H](C)N(C)C[C@H]1C ?
rCAG binder: 0.6

Results for COCCNC(=O)C1CCC(Cn2c(=S)[nH]c3ccccc3c2=O)CC1 (stereo not drawn) ?
Scp-1 inhibitor: -0.3; LMPTP block: 0.8; STEP inh: -2.2; NadD block: -1.6; rCAG binder: -5.9

How did CCOC(=O)N1CCN(C(=O)C[C@H]2C[C@@]3(C(=O)OC)C(=C[C@H](C4CCCC4)O[C@@H]3C)N(CCc3ccc(OC)c(OC)c3)C2=O)CC1 do in these assays?
rCAG binder: 3.5

Results for C=CC(=O)N1C/C(=C/c2ccc(F)cc2)C(=O)/C(=C\c2ccc(F)cc2)C1 ?
Scp-1 inhibitor: 84.7*; LMPTP block: 7.2; STEP inh: 24.5; NadD block: -7.3; rCAG binder: 1.8

What do the screens show for `N=c1c2c3c(sc2nc2n1CCCCC2)CCCCC3`?
Scp-1 inhibitor: -2.0; LMPTP block: 0.2; STEP inh: 42.0*; NadD block: -4.4; rCAG binder: 6.1

How did O=C1N/C(=N\S(=O)(=O)Cc2ccccc2)S/C1=C/c1cc([N+](=O)[O-])ccc1O do in these assays?
Scp-1 inhibitor: 24.1; LMPTP block: 1.5; STEP inh: -0.7; NadD block: -6.7; rCAG binder: 71.5*

How did CN(CCCC(=O)O)c1ccc(N=Nc2ccc([N+](=O)[O-])cc2)cc1 do in these assays?
Scp-1 inhibitor: 110.5*; LMPTP block: 77.2*; STEP inh: 99.1*; NadD block: -2.8; rCAG binder: 6.1

Results for O=C(CNCC1CCCCC1)Nc1ccccc1N1CCCCC1 ?
Scp-1 inhibitor: -13.4; LMPTP block: -1.3; STEP inh: -0.3; NadD block: -8.4; rCAG binder: -6.8

How did Cc1[nH]n(-c2nc(-c3ccc(Cl)cc3)cs2)c(=O)c1N=Nc1ccc(O)cc1 do in these assays?
Scp-1 inhibitor: -5.2; LMPTP block: 6.2; STEP inh: 9.2; NadD block: 36.7*; rCAG binder: 4.3

What do the screens show for `CC(C)(C)c1cc(-c2csc(Nc3ccccc3)[n+]2Cc2ccc(C(=O)O)cc2)cc(C(C)(C)C)c1O`?
Scp-1 inhibitor: 17.4; LMPTP block: 1.3; STEP inh: 11.9; NadD block: 66.5*

What do the screens show for `COc1cc(N=c2ssnc2Cl)c(OC)cc1Cl`?
Scp-1 inhibitor: 1.7; LMPTP block: 48.2*!; STEP inh: 4.4; NadD block: 0.1; rCAG binder: 5.8

What do the screens show for `O=C(CSc1nnc(COc2ccc(Cl)cc2)n1Cc1ccco1)Nc1ccc(OCc2ccccc2)cc1`?
rCAG binder: 21.2

What do the screens show for `O=C(Nc1ccc2c(c1)CCC2)c1cc(S(=O)(=O)N2CCN(c3ccccc3)CC2)ccc1Cl`?
Scp-1 inhibitor: -7.8; LMPTP block: 1.7; STEP inh: 4.3; NadD block: 32.2*; rCAG binder: 13.7

How did C=CCN1C(=O)c2n[nH]c(C(C)C)c2C1c1ccc(C)cc1 (stereo not drawn) do in these assays?
rCAG binder: -2.9

How did CC1(c2ccccc2)CC(C)(C)N2C(=O)/C(=C3\SC(=S)NC3=O)c3cccc1c32 (stereo not drawn) do in these assays?
Scp-1 inhibitor: -13.2; LMPTP block: 3.9; STEP inh: 0.1; NadD block: 35.1*; rCAG binder: 4.7

How did Cc1cc(C)c(S(=O)(=O)/N=C2/C=C(SCC(=O)O)C(=O)c3ccccc32)cc1C do in these assays?
Scp-1 inhibitor: 9.5; LMPTP block: 7.8; STEP inh: 5.6; NadD block: 48.2*

Results for O=C1c2ccccc2C(=O)N1S(=O)(=O)c1ccccc1 ?
Scp-1 inhibitor: -6.1; LMPTP block: -1.2; STEP inh: -1.4; NadD block: -2.7; rCAG binder: -1.5

What do the screens show for `CC(C)C[C@H]1CN([C@@H](Cc2ccc(O)cc2)CN2CCC[C@@H]2CN2C(=S)NC[C@@H]2Cc2ccccc2)C(=S)N1CC1CCCCCC1`?
LMPTP block: 2.9; STEP inh: 3.9; NadD block: 19.8; rCAG binder: 10.6

What do the screens show for `O=C(O)c1cccc(NC(=O)c2cn(-c3ccccc3)nc2-c2ccc([N+](=O)[O-])cc2)c1`?
Scp-1 inhibitor: 39.3; LMPTP block: -0.3; STEP inh: 28.2; NadD block: -2.0; rCAG binder: 13.8

What do the screens show for `COc1cccc(/C=N/c2sc(Cc3ccccc3)c(C)c2C(N)=O)c1O`?
Scp-1 inhibitor: -2.1; LMPTP block: -1.1; STEP inh: 0.9; NadD block: 5.1; rCAG binder: 37.1*

How did COC(=O)[C@]12CCCCC=C1N(Cc1ccc(OC)cc1)C(=O)[C@@H]2CC(=O)N1CCSCC1 do in these assays?
rCAG binder: 1.9

What do the screens show for `CC1=N/C(=C/c2ccco2)C(=O)O1`?
Scp-1 inhibitor: 56.5*; LMPTP block: -1.3; STEP inh: 8.6; NadD block: 4.5; rCAG binder: 8.6

What do the screens show for `O=C(CSc1nc2[nH]ncc2c(=O)[nH]1)Nc1cccc(Cl)c1`?
Scp-1 inhibitor: -2.8; LMPTP block: -0.6; STEP inh: -0.5; NadD block: -0.2; rCAG binder: 5.0

How did Cc1cccc(NC(=O)n2ccc3ccc(-c4ccc5cc[nH]c5c4)cc32)c1 do in these assays?
rCAG binder: 31.5

What do the screens show for `Cn1c(Cc2cccs2)nnc1SCC(=O)Nc1ccc(OCc2ccccc2)cc1`?
rCAG binder: 2.6

How did CC1=NN(c2nc(-c3ccc(C)cc3)cs2)C(=O)C1N=Nc1ccc2ccccc2c1 (stereo not drawn) do in these assays?
Scp-1 inhibitor: 2.6; LMPTP block: 2.9; STEP inh: 0.5; NadD block: 43.7*; rCAG binder: 8.0

Results for COc1cccc([C@@H]2NC(=O)C/C=C/[C@H](C)[C@H](c3cccc(OC)c3)NC(=O)C/C=C/[C@@H]2C)c1 ?
rCAG binder: 6.4

How did Cc1onc(-c2ccccc2)c1C(=O)Nc1sc2c(c1C#N)CCC(C)C2 (stereo not drawn) do in these assays?
Scp-1 inhibitor: -8.9; LMPTP block: 2.8; STEP inh: 1.1; NadD block: 5.1; rCAG binder: 4.6

Compound activity (PubChem)
